Screens (PubChem BioAssay)
MBD2 DNA inh: blocks human MBD2 binding to methylated DNA; 0.31% of 370,000 active; inhibition, % at 4.4 µM; AID 686964; TR-FRET, MBD2 binding to methylated oligonucleotide; in the data active = inhibition above about 13%
Target sequence (Q9UBB5 whole entry, looked up): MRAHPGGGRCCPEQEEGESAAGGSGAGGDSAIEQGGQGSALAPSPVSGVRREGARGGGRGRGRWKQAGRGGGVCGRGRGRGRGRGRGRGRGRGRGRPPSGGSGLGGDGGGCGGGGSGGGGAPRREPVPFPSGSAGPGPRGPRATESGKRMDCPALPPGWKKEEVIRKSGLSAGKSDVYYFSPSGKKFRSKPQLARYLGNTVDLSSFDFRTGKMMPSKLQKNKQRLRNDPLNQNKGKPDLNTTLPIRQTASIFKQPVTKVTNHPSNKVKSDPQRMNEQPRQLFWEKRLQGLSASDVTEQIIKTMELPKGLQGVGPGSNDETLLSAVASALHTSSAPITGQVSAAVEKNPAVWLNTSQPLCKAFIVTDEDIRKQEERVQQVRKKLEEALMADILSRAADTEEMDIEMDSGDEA
Rin1 Abl inh: blocks binding of human Rin1 to Abl; AID 588664; inhibition, % at 7.35 µM; 0.4% of 360,000 active; TR-FRET Rin1/Abl binding, biochemical; in the data active = inhibition above about 5%, passing the limit was not always enough
UHRF1 binding: human UHRF1 methylated DNA binding inhibitors; Q96T88; UHRF1 binding to methylated oligo, TR-FRET; inhibition, % at 4.4 µM; 0.75% of 370,000 active; AID 687016; in the data active = inhibition above about 21%;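 note: UHRF1 SRA domain binding a hemimethylated CpG hairpin DNA probe; 0% = median of test compound wells and 100% = reference inhibitor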
TDP2 inh: blocks human TDP2 phosphodiesterase activity; O95551; recombinant TDP2, T5PNP hydrolysis, p-nitrophenol absorbance 415 nm; inhibition, % at 12.8 µM; 0.34% of 370,000 active; AID 720702;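 active = inhibition above the mean of all tested compounds plus 3 SD, set per campaign, cut at about 25% in these data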;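 note: 0% = DMSO with enzyme and 100% = buffer with substrate but no TDP2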
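test system = human TDP2 enzyme | input = TDP2 enzyme at 120 nM final | medium = 50 mM Tris-HCl pH 7.5 with Mg2+, KCl, DTT, BSA | also added = T5PNP substrate, 5 mM | times = 2 h at 37 °C | technique = epi absorbance | benchmarks = high control without enzyme, low control DMSO plus TDP2 | replication = each compound tested once, singlicate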
LEDGF integ inh: blocks HIV-1 LEDGF/p75-dependent DNA integration | TR-FRET IN-LEDGF/p75 DNA integration, Eu/Cy5 | 0.64% of 370,000 active | AID 743269 | inhibition, % at 3.7 µM;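 active = inhibition above the screen-wide mean plus 3 SD, cut at about 13% in these data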;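 note: signal is the Cy5 over europium emission ratio at 671 and 618 nm; 0% = plate median of compound wells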
Rin1 Abl conf: Rin1-Abl interaction inhibition confirmation | shares compounds with Rin1 Abl inh | TR-FRET Rin1-Abl binding, purified proteins | inhibition, % at 7.35 µM | 49% of 1,300 active | AID 602124
GFP quench: counter-screen for Rin1-Abl inhibitors: GFP fluorescence quenchers | shares compounds with Rin1 Abl inh | inhibition, % at 6.75 µM | 8.5% of 1,300 active | inhibitors/quenchers counterscreen;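 note: ABL1-eGFP fusion protein alone without its partner RIN1-SBP; 0% = protein with vehicle and 100% = wells lacking protein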
GFP quench DR: counter-screen for Rin1-Abl inhibitors: GFP quenchers, dose response | shares compounds with Rin1 Abl inh | GFP fluorescence interference/quenching counterscreen | IC50, µM | 230 tested, under 10 active; call rule not given here;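 note: ABL1-eGFP fusion protein alone without its RIN1 binding partner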
* hit, by the source's call; / = no result given. Rows were chosen to be rich in hits. Some 1.9% of all compounds tested hit in one or more screens of this group. Cut-off read from the data, not from the text of the source, unless noted: active = inhibition above about 6.5%; inactive = the rest.

SMILES | MBD2 DNA inh | Rin1 Abl inh | UHRF1 binding | TDP2 inh | LEDGF integ inh | Rin1 Abl conf | GFP quench | others
CCCCSCc1[nH]c(=O)[nH]c1C(=O)CCCCC(=O)OCC | 0 | 48* | 1 | 6 | 10 | 46* | -1 | GFP quench DR=>68
CC(C)CC(=O)NC(=S)Nc1ccccc1C(F)(F)F | 1 | 0 | 3 | -3 | -2 | / | /
CCCCOc1ccc(C(C)NC(=O)CCS(=O)(=O)Cc2ccc(C)cc2)cc1 (configuration not stated) | 6 | 4.4* | 5 | -10 | -1 | -7 | 0
S=C(Nc1cccnc1)NC1CCCCCCC1 | 2 | -1 | 1 | -8 | -4 | / | /
O=c1cc(CO)oc(C(Nc2ccccn2)c2ccccc2Cl)c1O (configuration not stated) | -3 | 2 | 19 | 20 | 0 | / | /
O=C(NCCc1ccc(Cl)cc1)C1CC(=O)N(C2CCCC2)C1 (configuration not stated) | -3 | 15* | 2 | -8 | -4 | -1 | 2
Cc1ccc(NC(=O)C2CCN(S(=O)(=O)c3cccs3)CC2)cc1 | -7 | 3 | -3 | 18 | 0 | / | /
CCOc1cc(N2CCOCC2)c(OCC)cc1NC(=O)C(C)C | 2 | -2 | 0 | -8 | -7 | / | /
COC(=O)[C@]12C[C@H](CC(=O)NCCCCc3ccccc3)C(=O)N(Cc3cccc4ccccc34)C1=C[C@H](COCc1ccccc1)O[C@@H]2C | 2 | / | 0 | 5 | -5 | / | /
CC(C)CNS(=O)(=O)CC1NCc2ccccc21 (configuration not stated) | -2 | / | -7 | 4 | 3 | / | /
O=S(=O)(Nc1nccs1)c1ccc(Br)cc1 | 2 | 11* | -1 | 7 | -2 | -2 | 0
Cc1cccc(N=Nc2ccc(O)c3ncccc23)c1 | -4 | 6.9* | -4 | 2 | 0 | 6.5* | 4
Cc1ccc(/C=N\NC(=O)CN2CCN(S(=O)(=O)c3ccc(Br)cc3)CC2)s1 | 1 | / | 2 | -9 | -3 | / | /
COc1ccc(C=NNC(=O)c2cc(-c3ccc(C)c(C)c3)n[nH]2)cc1OCc1ccccc1 | -1 | / | -2 | -12 | 9 | / | /
CN(C)c1ccc(C(=O)N2CCCC2)cc1 | 5 | 3 | 4 | -12 | 1 | / | /
CCOC(=O)C1CCN(C(=O)c2cccc(NC3=NC4CS(=O)(=O)CC4S3)c2)CC1 (configuration not stated) | 0 | 18* | -1 | 7 | 0 | 15* | -1
COc1cc(/C=N/NC(=O)CSc2ccccn2)ccc1OC(C)C | 0 | 17* | -1 | -6 | -3 | 26* | 1 | GFP quench DR=>68
CC(C)(C)OC(=O)NC(Cc1ccccc1)C1CC(C#N)C(=O)O1 (configuration not stated) | 1 | / | -2 | 3 | -3 | / | /
Cc1ccc(CN2CCCCC(NC(=O)c3ccc(Br)cc3)C2=O)cc1 (configuration not stated) | -5 | / | 0 | -6 | 2 | / | /
CC(=O)c1cccc(NC(=O)CNC(=O)c2cc3ccccc3o2)c1 | 0 | 17* | -1 | 11 | -2 | -10 | 0
COc1ccc(C(C(=O)NC2CCCCC2)N(C(=O)c2snc(C(N)=O)c2N)c2ccc(OC)cc2OC)cc1 (configuration not stated) | 4 | 18* | 0 | 6 | 0 | 15* | 0
CC12CN3CC(C)(CN(C1)C3c1ccccc1F)C2 (configuration not stated) | 5 | 6.1* | 0 | 11 | -5 | -3 | -1
